We go through 41 compounds from ChEMBL document CHEMBL1154039, “Synthesis and biological evaluation of 1,2,4-trisubstituted imidazoles and 1,3,5-trisubstituted pyrazoles as inhibitors of transforming growth factor beta type 1 receptor (ALK5)” (Bioorg Med Chem Lett, 2009).

One may read the inhibition as the relative decrease from the control value, in per cent.

Assay [1] deals with T1, Activin receptor type-1B (Homo sapiens) (UniProt P36896).
T1 sequence (whole entry): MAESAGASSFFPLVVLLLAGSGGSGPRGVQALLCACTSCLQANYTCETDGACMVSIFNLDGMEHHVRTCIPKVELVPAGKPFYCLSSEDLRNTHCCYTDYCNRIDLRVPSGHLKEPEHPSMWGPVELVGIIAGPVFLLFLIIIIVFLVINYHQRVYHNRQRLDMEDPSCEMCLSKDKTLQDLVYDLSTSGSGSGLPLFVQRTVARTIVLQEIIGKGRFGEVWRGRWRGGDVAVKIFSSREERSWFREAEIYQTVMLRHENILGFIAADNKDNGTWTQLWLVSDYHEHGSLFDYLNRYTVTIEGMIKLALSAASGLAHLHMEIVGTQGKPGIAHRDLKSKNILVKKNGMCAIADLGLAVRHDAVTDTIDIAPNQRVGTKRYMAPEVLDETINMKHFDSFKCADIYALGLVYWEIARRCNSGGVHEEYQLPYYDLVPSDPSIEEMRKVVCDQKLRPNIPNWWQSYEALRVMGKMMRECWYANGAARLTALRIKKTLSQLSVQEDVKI
Briefly: Inhibition of ALK4 expressed in baculovirus/Sf9 cells assessed as inhibition of receptor autophosphorylation at 1 uM after 3 hrs. An outline of the steps: (§1)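 Kinase carried a C-terminal 6-His tag and was purified on a Ni2+ affinity column. The purified kinase was preincubated with compound for 30 min at 37 °C. The reaction was started with 10–8 mol/L ATP plus Smad3 substrate and run 3 h at 30 °C. Autophosphorylation was quantified from ATP consumed, using a luminescent ATP detection assay.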

Assay [2] in a line: Selectivity for ALK5 over ALK4. Summed up:
(§2)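 Purified C-terminally 6-His-tagged ALK4, ALK5 and ALK7, each run in a separate autophosphorylation assay. Each enzyme was preincubated with a range of compound concentrations for 30 min at 37 °C. Reactions were started with 10–8 mol/L ATP plus Smad3 and run 3 h at 30 °C. Phosphorylation was quantified as ATP consumed, using a luminescent ATP assay. Selectivity was obtained by comparing activity across the kinases.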

The nature of assay [3]: Selectivity for ALK5 over ALK7. An outline of the steps:
as §2

For assay [4], the target named is T1, Activin receptor type-1B (Homo sapiens). Briefly: Inhibition of ALK4 expressed in baculovirus/Sf9 cells assessed as inhibition of receptor autophosphorylation at 0.1 uM after 3 hrs. An outline of the steps: as §1
A short description of assay [5]: (§3) Cytotoxicity against human embryo lung […] cells at 30 uM by MTT assay. It is filed as functional. Summed up: (§4)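 HLF cells were seeded at about 3000 per well and grown 24 h before treatment. The number of viable cells at treatment (t = 0) was measured to correct for differences in starting cell number. At the read times, MTT tetrazolium salt and phenazine methosulfate were added directly to the medium for 2–3 h.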
A general note: Tetrazolium dyes change colour on reduction, which living cells bring about.

In assay [6] the target is T2, Activin receptor type-1C (Homo sapiens) (UniProt Q8NER5).
T2 sequence (whole entry): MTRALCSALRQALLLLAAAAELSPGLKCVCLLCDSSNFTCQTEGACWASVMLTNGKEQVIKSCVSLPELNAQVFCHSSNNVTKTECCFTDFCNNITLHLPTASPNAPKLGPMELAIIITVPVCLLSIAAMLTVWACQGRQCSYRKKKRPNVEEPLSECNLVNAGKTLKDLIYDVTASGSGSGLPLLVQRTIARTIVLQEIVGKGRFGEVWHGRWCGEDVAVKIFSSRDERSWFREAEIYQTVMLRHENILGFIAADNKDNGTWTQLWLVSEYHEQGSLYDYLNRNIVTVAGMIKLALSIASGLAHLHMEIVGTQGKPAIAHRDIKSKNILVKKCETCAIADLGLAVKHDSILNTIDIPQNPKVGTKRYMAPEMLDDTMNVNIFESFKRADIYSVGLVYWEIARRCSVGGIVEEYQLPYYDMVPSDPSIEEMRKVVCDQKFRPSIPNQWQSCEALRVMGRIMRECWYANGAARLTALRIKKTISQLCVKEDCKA
Briefly: Inhibition of ALK7 expressed in baculovirus/Sf9 cells assessed as inhibition of receptor autophosphorylation at 1 uM after 3 hrs. An outline of the steps:
as §1

In assay [7] the target is T2, Activin receptor type-1C (Homo sapiens). Briefly: Inhibition of ALK7 expressed in baculovirus/Sf9 cells assessed as inhibition of receptor autophosphorylation at 0.1 uM after 3 hrs. An outline of the steps:
as §1

For assay [8], the species on record is Homo sapiens. Described as §3. It is filed as functional. An outline of the steps: as §4
Assay [9] in a line: Selectivity for ALK4 over ALK5. An outline of the steps: as §2
Assay [10] in a line: Selectivity for ALK4 over ALK7. An outline of the steps:
as §2

Activity calls are given as the source filed them. The rule behind the calls is not given here. Some results are limits rather than exact numbers.

Consider `Cc1cccc(-n2nc(-c3ccc(C(N)=O)cc3)cc2-c2ccc3c(c2)OCO3)n1`, for which the inhibition amounted to 66.8% in [1], 39.4% in assay [4], 64% in assay [6] and 4.2% in [7]. The Selectivity ratio in assay [2] and in [3] was 10 in each case. The same compound showed an Activity in [5] of 5.6%.
Turning to `COc1ccccc1-n1nc(-c2ccc(C(N)=O)cc2)cc1-c1ccc2c(c1)OCO2`, the outcome in assay [8] was inactive.
Still for that read-out and setting: under `COc1ccccc1-n1nc(-c2ccc(C(N)=O)cc2)cc1-c1ccc(F)cc1` stands “inactive”.
For `NC(=O)c1ccc(-c2cc(-c3ccc(O)c(O)c3)n(-c3ccccc3O)n2)cc1`, the inhibition was found to be 93.7% in [1], 73.8% in assay [4], 56.5% in [6] and 34.8% in [7]. The Selectivity ratio in assay [9] and in [10] was > 10 each time. This compound also yielded an Activity in assay [5] of 48.9%.
In the case of `Cc1cccc(-c2nc(C(C)(C)C)cn2-c2ccc3c(c2)OCO3)n1`, in [5], the Activity was 7.3%.
For `NC(=O)c1ccc(-c2cc(-c3ccc(F)cc3)n(-c3ccccc3O)n2)cc1`, in [8], the result was inactive.
Take `Cc1cccc(-c2nc(C(C)(C)C)cn2-c2ccc(F)cc2)n1`: in [5], the Activity stood at 59%.
In turn, `COc1ccc(-n2cc(-c3ccc(C(N)=O)cc3)nc2-c2cccc(C)n2)cc1F` gave an Activity in [5] of 9.1%.
For `NC(=O)c1ccc(-c2cc(-c3ccc4c(c3)OCO4)n(-c3nccs3)n2)cc1`, the result in assay [8] was inactive.
As to `NC(=O)c1ccc(-c2cc(-c3ccc4c(c3)OCO4)n(-c3ccccc3F)n2)cc1`, the inhibition is 50.7% in assay [1], 15.5% in [4], 39.1% in assay [6] and 22.7% in [7]. The outcome in [8] was inactive.
Take `Cc1cccc(-c2nc(-c3ccc(C(N)=O)cc3)cn2-c2ccc(F)cc2)n1`: the inhibition in assay [1] amounted to 34.5%; in [4], 25%; in [6], 35.1%; in assay [7], 16.2%. Also, in [5], the Activity is 19.1%.
As for `O=C(O)c1ccc(-c2cc(-c3ccc4c(c3)OCO4)n(-c3ccccc3F)n2)cc1`, the Activity in assay [5] is listed as 5.4%.
On to `Cc1cccc(-c2nc(-c3ccc(C#N)cc3)cn2-c2ccc3c(c2)OCO3)n1`, for which the inhibition in assay [1] worked out at 76.9%; in [4], 45.5%; in [6], 44.6%; in assay [7], 33.9%. In assay [5], this compound showed an Activity of 4%.
On to `NC(=O)c1ccc(-c2cc(-c3ccc4c(c3)OCO4)n(-c3ccccc3)n2)cc1`, for which the outcome in [8] was inactive.
On to `N#Cc1ccc(-c2cn(-c3ccc4c(c3)OCO4)c(-c3ccccc3F)n2)cc1`, for which the inhibition in assay [1] was 36.6%; in assay [4] it was 13.3%; in assay [6], 63.6%; in assay [7], 30.5%. The Activity in assay [5] amounted to 12.3%.
Regarding `COc1ccc(-c2cc(-c3ccc(C(N)=O)cc3)nn2-c2ccccn2)cc1OC`, the Activity in assay [5] amounted to 5.3%.
Take `NC(=O)c1ccc(-c2cc(-c3ccc(F)cc3)n(-c3ccccn3)n2)cc1`: the Activity in assay [5] came to 23.7%.
Regarding `COc1ccc(-n2cc(-c3ccc(C#N)cc3)nc2-c2cccc(C)n2)cc1F`, the Activity in [5] worked out at 57%.
As to `NC(=O)c1ccc(-c2cc(-c3ccccn3)n(-c3ccc4c(c3)OCO4)n2)cc1`, the outcome in [8] was inactive.
Consider `Cc1cccc(-c2nc(-c3ccc(C#N)cc3)cn2-c2ccc(F)cc2)n1`, for which the Activity in [5] was 20.2%.
Take `COc1ccc(-n2cc(C(C)(C)C)nc2-c2cccc(C)n2)cc1F`: the Activity in [5] turned out to be 22.1%.
As to `Cc1cccc(-n2nc(-c3ccc(C#N)cc3)cc2-c2ccc3c(c2)OCO3)n1`, the inhibition in assay [1] turned out to be 77.7%; in [4], 53.6%; in assay [6], 73.4%; in assay [7], 31.4%. The compound also had an Activity in assay [5] of 15.4%.
Take `Cc1cccc(-c2nc(C(C)(C)C)cn2-c2ccc3c(c2)OCCO3)n1`: the result in assay [8] was inactive.
The same measure, in the same setting: under `N#Cc1ccc(-c2cc(-c3ccc4c(c3)OCO4)n(-c3ccccc3F)n2)cc1` stands “inactive”.
For the compound `NC(=O)c1ccc(-c2cn(-c3ccc4c(c3)OCCO4)c(-c3ccccn3)n2)cc1`, the Activity in assay [5] amounted to 21%.
Consider `NC(=O)c1ccc(-c2cc(-c3ccc4c(c3)OCO4)n(-c3ccccc3C(F)(F)F)n2)cc1`, for which, in assay [8], the outcome was inactive.
As for `Cc1cccc(-c2nc(-c3ccc(C(N)=O)cc3)cn2-c2ccc3c(c2)OCCO3)n1`, the inhibition in [1] is 49.3%; in [4], 28.5%; in assay [6] it was 25%; in assay [7], 13.4%. This compound also displayed an Activity in [5] of 0.7%.
As for `COc1ccc(-c2cc(-c3ccc(C(N)=O)cc3)nn2-c2ccccc2F)cc1OC`, the inhibition in assay [1] turned out to be 70.4%; in [4], 32.1%; in assay [6], 65.8%; in assay [7] it was 5.3%. This compound returned an Activity in [5] of 19.4%.
With `N#Cc1ccc(-c2cc(-c3ccccc3F)n(-c3ccc4c(c3)OCO4)n2)cc1`, in assay [5], the Activity is 57.5%.
On to `NC(=O)c1ccc(-c2cn(-c3ccc4c(c3)OCO4)c(-c3ccccn3)n2)cc1`, for which the inhibition in assay [1] is 73.7%; in assay [4], 65.6%; in assay [6] it was 54.8%; in [7] it was 24.5%. This compound showed an Activity in assay [5] of 21.6%.
For the compound `NC(=O)c1ccc(-c2cn(-c3ccc4c(c3)OCO4)c(-c3ccccc3F)n2)cc1`, the result in assay [8] was inactive.
With `COc1ccc(-c2cc(-c3ccc(C#N)cc3)nn2-c2ccccn2)cc1OC`, the result in assay [8] was inactive.
Compound `NC(=O)c1ccc(-c2cc(-c3ccc(F)cc3)n(-c3ccccc3F)n2)cc1` came in with an Activity in [5] of 19.54%.
In the case of `COc1ccc(-c2cc(-c3ccc(C#N)cc3)nn2-c2ccccc2F)cc1OC`, in [8], the outcome was inactive.
Consider `OCc1ccc(-c2cc(-c3ccc4c(c3)OCO4)n(-c3ccccc3F)n2)cc1`, for which the outcome in [8] was inactive.
With `Cc1cccc(-c2nc(-c3ccc(C#N)cc3)cn2-c2ccc3c(c2)OCCO3)n1`, in assay [5], the Activity was 28%.
`NC(=O)c1ccc(-c2nc(-c3ccccn3)c(-c3ccc4c(c3)OCO4)[nH]2)cc1` [SB-431542]: the Activity in [5] is 55%.
On to `Cc1cccc(-c2nc(-c3ccc(C(N)=O)cc3)cn2-c2ccc3c(c2)OCO3)n1`, for which the inhibition in assay [1] was 29.8%; in [4], 15.6%; in assay [6] it was 41.3%; in assay [7], 4.5%. Moreover, the Activity in assay [5] is given as 14.9%.
For `N#Cc1ccc(-c2cc(-c3ccc4c(c3)OCO4)n(-c3ccccn3)n2)cc1`, the outcome in assay [8] was inactive.
For `NC(=O)c1ccc(-c2cc(-c3ccc4c(c3)OCO4)n(-c3ccccn3)n2)cc1`, the inhibition worked out at 74.7% in assay [1], 70% in assay [4], 57.3% in [6] and 35.5% in [7]. The compound also displayed an Activity in assay [5] of 26.7%.
In the case of `NC(=O)c1ccc(-c2cc(-c3ccccc3F)n(-c3ccc4c(c3)OCO4)n2)cc1`, the inhibition in [1] was 41.9%; in [4], 3.2%; in [6], 57.4%; in assay [7], 50.9%. In assay [5], this compound returned an Activity of 0.52%.
